This test concerns ldlA[mSR-BI] CHO cells viability, CellTiter-Glo ATP luminescence, 24 h. Briefly: ldlA[mSR-BI] cell viability loss – CellTiter-Glo luminescence, 24 h, dry powder, set 5, cytotoxicity control for SR-BI HDL uptake inhibitor project, dose response (AID 602126). The essentials:
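Technique: CellTiter-Glo ATP luminescence; System: ldlA[mSR-BI] cells, cell viability measurement; Amount: 4,000 ldlA[mSR-BI] cells per well; Incubation: 24 h compound exposure at 37 °C, then 10 min with detection reagent.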
On the technique in general: Cellular ATP, detected with luciferase, serves as a proxy for viable cell number.

The source made the active and inactive calls.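 Rule for the calls: active = compounds cutting cell ATP light whose fitted AC50 is at most double the top dose tried; inconclusive = flat moderate signal loss, or an unreliable curve fit; inactive = the rest.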

As a reminder, the AC50 is the midpoint of the concentration-response curve, whichever way the signal moves. For the compound `COc1ccc(-c2nnn(CC(=O)N(C3CCCCC3)C(C)(C)C(=O)NC3CCCC3)n2)cc1OC`, the AC50 was > 70 µM (inactive).

In the case of `O=C(Nc1ccc(-c2nc3ccc(NC(=O)c4ccccc4)cc3[nH]2)cc1)c1ccccc1`, the concentration at half-maximal activity (AC50) was 2.63 µM.

`O=C(Nc1ccc(Cl)cc1C(=O)c1ccc(Cl)cc1)c1cc(Br)ccc1NS(=O)(=O)c1ccc(Cl)cc1`: the AC50 is 4.98 µM.

Take `C[C@H](CO)N1C[C@H](C)[C@@H](CN(C)S(=O)(=O)c2ccc(Cl)cc2)Oc2ccc(NC(=O)Cc3cn(C)c4ccccc34)cc2C1=O`: the AC50 is > 70 µM (inactive).

As to `O=C(Nc1nc(-c2ccc3c(c2)CCN3)cs1)c1ccco1`, the AC50 is > 70 µM (inactive).

Turning to `C[C@@H]1CN([C@H](C)CO)C(=O)c2cc(NC(=O)Cc3cn(C)c4ccccc34)ccc2O[C@@H]1CN(C)S(=O)(=O)c1ccc(Cl)cc1`, the AC50 is > 70 µM (inactive).

In the case of `COc1cc(OC)cc(C(=O)Nc2nc(-c3ccc4[nH]ccc4c3)cs2)c1`, the AC50 was 15.6 µM.

For `O=C(CN(C(=O)Cn1nnc(-c2ccc3c(c2)OCO3)n1)C1CCCCC1)NC1CCCC1`, the AC50 was > 70 µM (inactive).

For the compound `C[C@@H]1CN([C@H](C)CO)C(=O)c2cc(NC(=O)Cc3cn(C)c4ccccc34)ccc2O[C@@H]1CN(C)S(=O)(=O)c1ccc(F)cc1`, the AC50 is 50.8 µM.

On to `O=C(Nc1cccc(NC(=O)c2cc([N+](=O)[O-])ccc2Cl)n1)c1cc([N+](=O)[O-])ccc1Cl`, for which the AC50 was 21.9 µM.

Consider `COc1cc(OC)cc(C(=O)Nc2nc(-c3ccc4c(c3)CCN4C(=O)OC(C)(C)C)cs2)c1`, for which the AC50 was > 70 µM (inactive).

For the compound `CS(=O)(=O)N1CCc2cc(-c3csc(NC(=O)c4ccco4)n3)ccc21`, the AC50 was > 70 µM (inactive).

As to `CCc1cc2cc3c(cc2nc1SCC(=O)OC(C)C)OCO3`, the AC50 is > 70 µM (inactive).

As to `CCOc1ccccc1/C=C/c1onc(C)c1S(=O)(=O)N1CCC(C(=O)NC(C)(C)C)CC1`, the AC50 is > 70 µM (inactive).

On to `O=C(Nc1ccccc1)c1ccccc1NS(=O)(=O)c1ccc(Cl)cc1`, for which the concentration at half-maximal activity (AC50) was 32.5 µM.

As to `CC(C)C(=O)N1CCc2cc(-c3csc(NC(=O)c4ccco4)n3)ccc21`, the AC50 was > 70 µM (inactive).

As for `COC(=O)N1CCc2cc(-c3csc(NC(=O)c4cc(OC)cc(OC)c4)n3)ccc21`, the AC50 was > 70 µM (inactive).

`CCC(=O)N1CCc2cc(-c3csc(N(C)C(=O)c4cc(OC)cc(OC)c4)n3)ccc21`: the AC50 was 15.1 µM.

Consider `C[C@H]1CN([C@@H](C)CO)C(=O)c2cccc(NC(=O)Nc3ccccc3)c2O[C@@H]1CN(C)Cc1ccccc1`, for which the AC50 was > 70 µM (inactive).

With `C=CCN1CCc2cc(-c3csc(NC(=O)c4ccco4)n3)ccc21`, the AC50 is 57.7 µM.

Regarding `O=C(Nc1cc(Cl)ccc1Cl)c1cc(Br)ccc1NS(=O)(=O)c1ccc(Cl)c([N+](=O)[O-])c1`, the half-maximal activity concentration (AC50) was 21 µM.

For `O=C(Nc1cc(C(F)(F)F)ccc1Cl)c1ccccc1NS(=O)(=O)c1ccc(Cl)cc1`, the AC50 is 0.285 µM.

With `CCC(=O)N1CCc2cc(-c3csc(NC(=O)c4cccc(OC)c4)n3)ccc21`, the AC50 is > 70 µM (inactive).

Take `CCC(=O)N1CCc2cc(-c3csc(NC(=O)c4cc(OC)c(OC)c(OC)c4)n3)ccc21`: the AC50 is > 70 µM (inactive).

As to `CCC(=O)N1CCc2cc(-c3csc(NC(=O)c4cccs4)n3)ccc21`, the AC50 is 64.4 µM.

On to `O=C(Nc1ccc(-c2nc3ccc(NC(=O)c4ccc(Cl)cc4)cc3[nH]2)cc1)c1ccc(Cl)cc1`, for which the AC50 was 1.3 µM.

Consider `O=C(Nc1ccccc1Cl)c1ccccc1NS(=O)(=O)c1ccccc1`, for which the AC50 is 37.2 µM.

Turning to `COc1ccc(-c2cc(CC(=O)N(C3CCCCC3)C(C)C(=O)NC3CCCC3)no2)cc1OC` (stereo not given), the AC50 was > 70 µM (inactive).

Take `C[C@H](CO)N1C[C@H](C)[C@H](CN(C)S(=O)(=O)c2ccc(F)cc2)Oc2ccc(NC(=O)Cc3cn(C)c4ccccc34)cc2C1=O`: the AC50 is > 70 µM (inactive).

In the case of `COc1ccc([C@H]2CC(=O)C=C(c3cccc4c3sc3ccccc34)C2)cc1OC`, the AC50 is > 70 µM (inactive).

As to `COCC(=O)N1CCc2cc(-c3csc(NC(=O)c4cc(OC)cc(OC)c4)n3)ccc21`, the AC50 is > 70 µM (inactive).

For the compound `COc1ccc(-c2nc(CC(=O)N(C3CCCCC3)C(C)C(=O)NC3CCCC3)cs2)cc1OC` (stereo not given), the AC50 is 67 µM.

With `CCn1c(COc2c(C)cccc2C)nnc1SCC(=O)N1CCN(c2ccccc2)CC1`, the concentration at half-maximal activity (AC50) is 65.2 µM.

In the case of `CCC(=O)N1CCc2cc(-c3csc(NC(=O)c4ccco4)n3)ccc21`, the AC50 was > 70 µM (inactive).

As for `CCNC(=O)N1CCc2cc(-c3csc(NC(=O)c4cc(OC)cc(OC)c4)n3)ccc21`, the AC50 was 60 µM.

As to `CCC(=O)N1CCc2cc(-c3cn4ccccc4n3)ccc21`, the AC50 is 15.8 µM.

Turning to `CC(C(=O)NC1CCCC1)N(C(=O)Cn1nnc(-c2cccc(F)c2)n1)C1CCCCC1` (stereo not given), the AC50 was > 70 µM (inactive).

`CCC(=O)Nc1ccc(-c2csc(N)n2)cc1`: the AC50 was > 70 µM (inactive).

Take `C[C@@H]1CN([C@@H](C)CO)C(=O)c2cc(NC(=O)Cc3cn(C)c4ccccc34)ccc2O[C@@H]1CN(C)S(=O)(=O)c1ccc(Cl)cc1`: the AC50 was > 70 µM (inactive).

Consider `CCCN1CCc2cc(-c3csc(NC(=O)c4cc(OC)cc(OC)c4)n3)ccc21`, for which the AC50 is > 70 µM (inactive).

With `C[C@@H]1CN([C@H](C)CO)C(=O)c2cc(NC(=O)Cc3cn(C)c4ccccc34)ccc2O[C@H]1CN(C)S(=O)(=O)c1ccccc1`, the AC50 is 49.8 µM.

For the compound `C[C@H]1CN([C@@H](C)CO)C(=O)c2cccc(N(C)C)c2O[C@@H]1CN(C)Cc1ccc(Cl)c(Cl)c1`, the AC50 is > 70 µM (inactive).

Regarding `C[C@H]1CN([C@@H](C)CO)C(=O)c2cc(NC(=O)Cc3cn(C)c4ccccc34)ccc2O[C@H]1CN(C)S(=O)(=O)c1ccc(Cl)cc1`, the AC50 is > 70 µM (inactive).

With `COc1cc(OC)cc(C(=O)Nc2nc(-c3ccc4c(c3)CCN4C(=O)CN(C)C)cs2)c1`, the AC50 is 20.2 µM.

`O=C(Nc1ccc(-c2nc3cc(NC(=O)c4ccccc4[N+](=O)[O-])ccc3o2)cc1)c1ccccc1[N+](=O)[O-]`: the AC50 was 36.3 µM.

Take `N#Cc1sc2nc(C3CC3)cc(-c3ccc(Cl)cc3)c2c1N`: the AC50 is 63.1 µM.

As for `COc1cccc(-c2csc(N3CCN(C(=S)Nc4cccc(Cl)c4)CC3)n2)c1`, the AC50 was 51.7 µM.

For the compound `O=C(Nc1ccc(-c2nc3cc(NC(=O)c4ccccc4Cl)ccc3o2)cc1)c1ccccc1Cl`, the concentration at half-maximal activity (AC50) is 43.9 µM.

Regarding `Cc1cc(C)n(CC(=O)NC2CCCc3c2cnn3-c2ccc(C)c(C)c2)n1` (stereo not given), the AC50 is > 70 µM (inactive).

In the case of `COc1ccc(-c2nnn(CC(=O)N(CC(=O)NC3CCCC3)C3CCCCC3)n2)cc1OC`, the AC50 is > 70 µM (inactive).

With `C[C@H]1CN([C@@H](C)CO)C(=O)c2cc(NC(=O)Nc3ccccc3)ccc2O[C@@H]1CN(C)Cc1ccc(Cl)c(Cl)c1`, the AC50 was 57 µM.

Turning to `COc1cc(OC)cc(C(=O)Nc2nc(-c3ccc4c(c3)CCN4C(C)=O)cs2)c1`, the AC50 was > 70 µM (inactive).

Turning to `C[C@H]1CN([C@@H](C)CO)C(=O)c2cc(NC(=O)Cc3cn(C)c4ccccc34)ccc2O[C@@H]1CN(C)S(=O)(=O)c1ccc(Cl)cc1`, the AC50 was > 70 µM (inactive).

For the compound `C[C@@H]1CN([C@@H](C)CO)C(=O)c2cc(NC(=O)Cc3cn(C)c4ccccc34)ccc2O[C@@H]1CN(C)S(=O)(=O)c1ccc(F)cc1`, the AC50 is > 70 µM (inactive).

As for `CCC(=O)N1CCc2cc(-c3csc(NC(=O)c4cccc(OC(F)(F)F)c4)n3)ccc21`, the AC50 is > 70 µM (inactive).

In the case of `C[C@H]1CN([C@@H](C)CO)C(=O)c2cccc(NC(=O)Nc3ccc(F)cc3)c2O[C@@H]1CN(C)Cc1ccc(Cl)c(Cl)c1`, the AC50 was 21.6 µM.

For the compound `CC(C(=O)NC1CCCC1)N(C(=O)Cn1nnc(-c2ccc(Cl)c(Cl)c2)n1)C1CCCCC1` (stereo not given), the AC50 is 37 µM.

In the case of `Cc1cc(SC(C)C(=O)Nc2ncc(Cl)cc2Cl)nc2ccccc12` (stereo not given), the AC50 is 35.1 µM.

For the compound `O=C(CN(C(=O)Cn1nnc(-c2ccc3c(c2)OC(F)(F)O3)n1)C1CCCCC1)NC1CCCC1`, the AC50 was > 70 µM (inactive).

In the case of `CC(C(=O)NC1CCCC1)N(C(=O)Cn1nnc(-c2ccc(Cl)cc2)n1)C1CCCCC1` (stereo not given), the AC50 was > 70 µM (inactive).

For the compound `O=C(CN(C(=O)Cn1nnc(-c2ccc(Cl)c(Cl)c2)n1)C1CCCCC1)NC1CCCC1`, the AC50 was 46.2 µM.

Regarding `CC(C(=O)NC1CCCC1)N(C(=O)Cn1nnc(-c2ccc3c(c2)OCO3)n1)C1CCCCC1` (stereo not given), the AC50 was 53 µM.

For the compound `CCC(=O)N1CCc2cc(-c3csc(NC(=O)c4cc(OC)cc(OC)c4)n3)ccc21`, the AC50 is > 70 µM (inactive).

With `COC(=O)c1cn(C(=O)c2cccc3ccccc23)c2ccccc12`, the AC50 is 38 µM.

With `CCC(=O)N1CCc2cc(-c3csc(NC(=O)C4CCCO4)n3)ccc21` (stereo not given), the AC50 is 46.5 µM.

Turning to `CCC(=O)Nc1ccc(-c2csc(NC(=O)c3cccc(OC)c3)n2)cc1`, the AC50 is > 70 µM (inactive).

As for `CC(C(=O)NC1CCCC1)N(C(=O)Cn1nnc(-c2ccc3c(c2)OC(F)(F)O3)n1)C1CCCCC1` (stereo not given), the AC50 is 55.2 µM.

Consider `CCc1sc(N2C(=O)C3C4CCC(C4=C(C)C)C3C2=O)nc1-c1ccccc1` (stereo not given), for which the AC50 is > 70 µM (inactive).

Consider `CCC(=O)N1CCc2cc(-c3csc(NC(=O)c4cccc(OC)n4)n3)ccc21`, for which the AC50 was 66.5 µM.

Regarding `CCOC(=O)N1CCC(NC(=O)c2ccc3c(c2)N(Cc2ccc(F)cc2)CCS3)CC1`, the AC50 was 65.5 µM.

In the case of `CC(C)NC(=O)Nc1cccc2c1O[C@H](CN(C)Cc1ccc(Cl)c(Cl)c1)[C@@H](C)CN([C@@H](C)CO)C2=O`, the AC50 was > 70 µM (inactive).

With `O=C(Nc1cc(Cl)ccc1Cl)c1cc(Cl)ccc1NS(=O)(=O)c1ccc(Cl)c([N+](=O)[O-])c1`, the AC50 is 17.3 µM.

As to `COc1ccc(OC)c(CCNC(=O)c2ccc3c(c2)N(Cc2ccc(F)cc2)CCS3)c1`, the AC50 is > 70 µM (inactive).

With `CCCCCCC1CCC/C1=N\NC(N)=S` (stereo not given), the AC50 was 2.13 µM.

For the compound `COc1cc(OC)cc(C(=O)Nc2nc(-c3ccc4c(c3)CCN4)cs2)c1`, the AC50 was 46.5 µM.

Source of the values: PubChem BioAssay AID602126 (Broad Institute, 2011).
